Activity calls are given as the source filed them.
Key:
[1] = species on record: Rattus norvegicus; assay: Compound was tested for diuretic activity in rats; I=Inactive; assay type: functional, organism-based; settings: Urine
Procedure, shortened: (§1)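 Male rats (~160 g) fasted 24 h, water withheld 1.5 h, both withheld during test. Gavage 25 mL/kg 0.9% saline with 0.5% carboxymethylcellulose containing compound at 40 mg/kg; urine collected 5 h in metabolism cages. Two-stage test, T/C urine volume per stage; active if product of stage T/Cs ≥3.34.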

[2] = test system: Rattus norvegicus; assay: Compound was tested for inhibition of RPAR administered perorally at 25 mg/kg dose; I=Inactive; assay type: functional, organism-based; design: dose 25 mg/kg
Procedure, shortened: (§2)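 Male Wistar rats (180-200 g), 5-10/group, dosed orally (water with Tween-80 suspension) 1 h before iv sensitization with 1 mg bovine serum albumin; 24-h fasted. 60 min later subplantar challenge with 200 µg anti-BSA in left hindpaw. Paw swelling by mercury displacement plethysmography at 2 h post-challenge.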

[3] = species on record: Rattus norvegicus; assay: Diuretic activity in rats; assay type: functional, Urine; procedure, shortened: as §1
[4] = test system: Rattus norvegicus; assay: Compound was tested for inhibition of RPAR administered perorally at 100 mg/kg dose; assay type: functional; settings: route oral; procedure, shortened: as §2
[5] = test system: Rattus norvegicus; assay: Compound was tested for inhibition of RPAR administered perorally at 25 mg/kg dose; assay type: functional; settings: route oral; procedure, shortened: as §2
[6] = test system: Rattus norvegicus; assay: Compound was tested for inhibition of RPAR administered perorally at 50 mg/kg dose; assay type: functional; settings: route oral; procedure, shortened: as §2
[7] = test system: Rattus norvegicus; assay: Blood pressure change in rats after oral administration of 50 mg/kg dose after 24 hours; assay type: functional
Procedure, shortened: (§3)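 Restrained female Sprague–Dawley rats with indwelling aortic cannulas exteriorized at the nape; direct arterial pressure via transducer, mean pressure by electrical integration of phasic pressure. Readings before and 4 and 24 h after oral dosing (carboxymethylcellulose suspension, 10 mL/kg). Value is change in mean arterial pressure, averaged over two animals.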

[8] = test system: Rattus norvegicus; assay: Blood pressure change in rats after oral administration of 50 mg/kg dose after 4 hours; assay type: functional; procedure, shortened: as §3
[9] = Potassium salt excretion in conscious rat at the dose of 0.3 mg/kg expressed as urinary excretion in treated rats/urinary excretion in control rats; assay type: ADME, organism-based, Urine; design: dose 0.3 mg/kg; settings: in vivo
Procedure, shortened: (§4)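 Male rats (~160 g) fasted 24 h, water withheld 1.5 h; oral gavage of compound (0.3-100 mg/kg) in 25 mL/kg saline with 0.5% carboxymethylcellulose; 5 h urine collection in metabolism cages. Urine volume, Na+ and K+ (flame photometry) expressed as treated/control excretion ratio.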

[10] = Potassium salt excretion in conscious rat at the dose of 1.0 mg/kg expressed as urinary excretion in treated rats/urinary excretion in control rats; assay type: ADME, organism-based, Urine; design: dose 1 mg/kg; settings: in vivo; procedure, shortened: as §4
[11] = Potassium salt excretion in conscious rat at the dose of 10 mg/kg expressed as urinary excretion in treated rats/urinary excretion in control rats; assay type: ADME, organism-based, Urine; design: dose 10 mg/kg; settings: in vivo; procedure, shortened: as §4
[12] = Potassium salt excretion in conscious rat at the dose of 100 mg/kg expressed as urinary excretion in treated rats/urinary excretion in control rats; assay type: ADME, organism-based, Urine; design: dose 100 mg/kg; settings: in vivo; procedure, shortened: as §4
[13] = Potassium salt excretion in conscious rat at the dose of 3.0 mg/kg expressed as urinary excretion in treated rats/urinary excretion in control rats; assay type: ADME, organism-based, Urine; design: dose 3 mg/kg; settings: in vivo; procedure, shortened: as §4
[14] = Potassium salt excretion in conscious rat at the dose of 30 mg/kg expressed as urinary excretion in treated rats/urinary excretion in control rats; assay type: ADME, organism-based, Urine; design: dose 30 mg/kg; settings: in vivo; procedure, shortened: as §4
[15] = Sodium salt excretion in conscious rat at the dose of 0.3 mg/kg expressed as urinary excretion in treated rats/urinary excretion in control rats; assay type: ADME, organism-based, Urine; design: dose 0.3 mg/kg; settings: in vivo; procedure, shortened: as §4
[16] = Sodium salt excretion in conscious rat at the dose of 1.0 mg/kg expressed as urinary excretion in treated rats/urinary excretion in control rats; assay type: ADME, organism-based, Urine; design: dose 1 mg/kg; settings: in vivo; procedure, shortened: as §4
[17] = Sodium salt excretion in conscious rat at the dose of 10 mg/kg expressed as urinary excretion in treated rats/urinary excretion in control rats; assay type: ADME, organism-based, Urine; design: dose 10 mg/kg; settings: in vivo; procedure, shortened: as §4
[18] = Sodium salt excretion in conscious rat at the dose of 100 mg/kg expressed as urinary excretion in treated rats/urinary excretion in control rats; assay type: ADME, organism-based, Urine; design: dose 100 mg/kg; settings: in vivo; procedure, shortened: as §4
[19] = Sodium salt excretion in conscious rat at the dose of 3.0 mg/kg expressed as urinary excretion in treated rats/urinary excretion in control rats; assay type: ADME, organism-based, Urine; design: dose 3 mg/kg; settings: in vivo; procedure, shortened: as §4
[20] = Sodium salt excretion in conscious rat at the dose of 30 mg/kg expressed as urinary excretion in treated rats/urinary excretion in control rats; assay type: ADME, organism-based, Urine; design: dose 30 mg/kg; settings: in vivo; procedure, shortened: as §4
[21] = test system: Rattus norvegicus; assay: Compound was tested for urinary volume excretion in conscious rat at the dose of 0.3 mg/kg expressed as urinary excretion in treated rats/urinary excretion in control rats; assay type: ADME, organism-based, Urine; design: dose 0.3 mg/kg; settings: in vivo; procedure, shortened: as §4
[22] = test system: Rattus norvegicus; assay: Compound was tested for urinary volume excretion in conscious rat at the dose of 1.0 mg/kg expressed as urinary excretion in treated rats/urinary excretion in control rats; assay type: ADME, organism-based, Urine; design: dose 1 mg/kg; settings: in vivo; procedure, shortened: as §4
[23] = test system: Rattus norvegicus; assay: Compound was tested for urinary volume excretion in conscious rat at the dose of 10 mg/kg expressed as urinary excretion in treated rats/urinary excretion in control rats; assay type: ADME, organism-based, Urine; design: dose 10 mg/kg; settings: in vivo; procedure, shortened: as §4
[24] = test system: Rattus norvegicus; assay: Compound was tested for urinary volume excretion in conscious rat at the dose of 100 mg/kg expressed as urinary excretion in treated rats/urinary excretion in control rats; assay type: ADME, organism-based, Urine; design: dose 100 mg/kg; settings: in vivo; procedure, shortened: as §4
[25] = test system: Rattus norvegicus; assay: Compound was tested for urinary volume excretion in conscious rat at the dose of 3.0 mg/kg expressed as urinary excretion in treated rats/urinary excretion in control rats; assay type: ADME, organism-based, Urine; design: dose 3 mg/kg; settings: in vivo; procedure, shortened: as §4
[26] = test system: Rattus norvegicus; assay: Compound was tested for urinary volume excretion in conscious rat at the dose of 30 mg/kg expressed as urinary excretion in treated rats/urinary excretion in control rats; assay type: ADME, organism-based, Urine; design: dose 30 mg/kg; settings: in vivo; procedure, shortened: as §4
[27] = test system: Rattus norvegicus; assay: Compound was tested for blood pressure change in rats after oral administration of 50 mg/kg dose after 24 hours; assay type: functional; procedure, shortened: as §3
[28] = test system: Rattus norvegicus; assay: Compound was tested for blood pressure change in rats after oral administration of 50 mg/kg dose after 4 hours; assay type: functional; procedure, shortened: as §3
[29] = test system: Rattus norvegicus; assay: Inhibition of RPAR administered perorally at 100 mg/kg dose; assay type: functional; settings: route oral; procedure, shortened: as §2
[30] = test system: Rattus norvegicus; assay: Inhibition of RPAR administered perorally at 25 mg/kg dose; assay type: functional; settings: route oral; procedure, shortened: as §2
[31] = test system: Rattus norvegicus; assay: Inhibition of RPAR administered perorally at 50 mg/kg dose; assay type: functional; settings: route oral; procedure, shortened: as §2

| SMILES | Diuretic activity [3] | MABP change [7] | K+ excretion [9] | K+ excretion [10] | K+ excretion [11] | K+ excretion [12] | K+ excretion [13] | K+ excretion [14] | Na+ excretion [15] | Na+ excretion [16] | Na+ excretion [17] | Na+ excretion [18] | Na+ excretion [19] | Na+ excretion [20] | Urinary volume [21] | Urinary volume [22] | Urinary volume [23] | Urinary volume [24] | Urinary volume [25] | Urinary volume [26] | further results |
| --- | --- | --- | --- | --- | --- | --- | --- | --- | --- | --- | --- | --- | --- | --- | --- | --- | --- | --- | --- | --- | --- |
| Nc1nc(O)cc(-c2ccccc2)n1 |  |  |  |  |  |  |  |  |  |  |  |  |  |  |  |  |  |  |  |  | Diuretic activity [1]: inactive; inhibition [2]: inactive |
| Cn1c(N)nc(-c2ccccc2)c(Br)c1=O | 5.52 | -7 mmHg | 1.1 | 1 | 1.7 | 2.2 | 1.3 | 2.2 | 1 | 1.2 | 2.1 | 2.8 | 1.3 | 2.5 | 1 | 0.9 | 2.3 | 2.8 | 1.4 | 2.5 | inhibition in vivo at 100 mg/kg [4]: 74%; inhibition in vivo at 25 mg/kg [5]: 36%; inhibition in vivo at 50 mg/kg [6]: 64%; MABP change [8]: -12 mmHg |
| NS(=O)(=O)c1cc2c(cc1Cl)NCNS2(=O)=O [HYDROCHLOROTHIAZIDE] | 7.18 |  | 1.2 | 1.6 | 1.5 | 1.7 | 1.6 | 1.5 | 1.7 | 2 | 2.4 | 2.5 | 2.1 | 2.4 | 1.9 | 2.3 | 2.4 | 2.7 | 2.2 | 2.6 | MABP change [27]: 2 mmHg; MABP change [28]: 0 mmHg |
| Nc1nc(=O)c(Br)c(-c2ccccc2)[nH]1 [BROPIRIMINE] | 7.41 | -22 mmHg | 1.1 | 1 | 1.3 | 1.3 | 1.1 | 1.5 | 1.1 | 1.3 | 2.3 | 2.8 | 1.5 | 2.9 | 1.1 | 1.2 | 2.5 | 2.7 | 1.3 | 2.6 | inhibition in vivo at 100 mg/kg [29]: 44%; inhibition in vivo at 25 mg/kg [30]: 13%; inhibition in vivo at 50 mg/kg [31]: 31%; MABP change [8]: 0 mmHg |

Source: ChEMBL document CHEMBL1123346, “Pyrimidinones. 3. N-substituted 6-phenylpyrimidinones and pyrimidinediones with diuretic/hypotensive and antiinflammatory activity” (J Med Chem, 1986)
